Experimental data taken from ChEMBL document CHEMBL1275561, “In vitro activities of doripenem, a new broad-spectrum carbapenem, against recently collected clinical anaerobic isolates, with emphasis on the Bacteroides fragilis group” (2008).
≈ marks a conversion by molar mass, not a printed value.

Legend:
Type in all cases: functional
Clostridioides difficile = test: Antimicrobial activity against Clostridium difficile by agar dilution method
Clostridium perfringens = test: Antimicrobial activity against Clostridium perfringens by agar dilution method
[Clostridium] innocuum [1] = Antimicrobial activity against Clostridium innocuum by agar dilution method
[Clostridium] innocuum [2] = Antimicrobial activity against Clostridium innocuum assessed as resistant isolates by agar dilution method; settings: pooled result: one value given for 4 cell lines, strains, targets or settings
[3] = test system: Clostridium paraputrificum; test: Antimicrobial activity against Clostridium paraputrificum by agar dilution method
Clostridium subterminale = test: Antimicrobial activity against Clostridium subterminale by agar dilution method
Clostridium tertium = test: Antimicrobial activity against Clostridium tertium by agar dilution method
Finegoldia magna [4] = test: Antimicrobial activity against Finegoldia magna by agar dilution method
Method in brief: (§1)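 Gram-positive anaerobes were tested by CLSI agar dilution on brucella agar enriched with 5% lysed defibrinated sheep blood and 1 μg/ml vitamin K1. Inoculum was log-phase growth at 0.5 McFarland, about 10^5 CFU/spot by replicator. Incubation was anaerobic, 37°C, 48 h. MIC was the lowest concentration with a marked growth change versus the drug-free plate. Eubacterium lentum ATCC 43055 was the control, and tests were repeated if it fell outside the CLSI range.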

Finegoldia magna [5] = test: Antimicrobial activity against Finegoldia magna assessed as resistant isolates by agar dilution method
Method in brief: (§2)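 Agar dilution following CLSI on brucella agar with 5% lysed defibrinated sheep blood and 1 μg/ml vitamin K1, plates made on test day. Log-phase cells at 0.5 McFarland, about 10^5 CFU/spot by Steers replicator, 48 h anaerobic at 37°C. MIC read as the lowest concentration causing a marked growth change versus control. Resistance counted by CLSI anaerobe breakpoints. Eubacterium lentum ATCC 43055 served as control.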

[6] = test system: Peptoniphilus asaccharolyticus; test: Antimicrobial activity against Peptoniphilus asaccharolyticus by agar dilution method; method in brief: as §1
[7] = test system: Peptoniphilus asaccharolyticus; test: Antimicrobial activity against Peptoniphilus asaccharolyticus assessed as resistant isolates by agar dilution method; settings: pooled result: one value given for 4 cell lines, strains, targets or settings; method in brief: as §2
Parvimonas micra = test: Antimicrobial activity against Micromonas micros by agar dilution method; method in brief: as §1
Anaerococcus prevotii = test: Antimicrobial activity against Anaerococcus prevotii by agar dilution method; method in brief: as §1
Peptostreptococcus sp. = test: Antimicrobial activity against Peptostreptococcus sp. by agar dilution method
Method in brief: (§3)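 Log-phase isolates were adjusted to 0.5 McFarland, and about 10^5 CFU/spot was delivered by Steers replicator. Plates were incubated anaerobically at 37°C for 48 h. MIC was the lowest concentration giving a marked growth change versus the control plate. Eubacterium lentum ATCC 43055 was the QC strain, with repeats when out of range.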

Cutibacterium acnes [8] = test: Antimicrobial activity against Propionibacterium acnes by agar dilution method; method in brief: as §3
Cutibacterium acnes [9] = test: Antimicrobial activity against Propionibacterium acnes assessed as resistant isolates by agar dilution method; method in brief: as §2
Propionibacterium [10] = test: Antimicrobial activity against Propionibacterium sp. by agar dilution method; method in brief: as §3
Propionibacterium [11] = test: Antimicrobial activity against Propionibacterium sp. assessed as resistant isolates by agar dilution method; method in brief: as §2

Compound `CC(=O)NC[C@H]1CN(c2ccc(N3CCOCC3)c(F)c2)C(=O)O1` [LINEZOLID] has an MIC (Clostridioides difficile) of 1 mg/L (≈ 2.96 µM), an MIC (Clostridium perfringens) of 2 mg/L (≈ 5.93 µM) and an MIC50 (Clostridium perfringens) of 2 mg/L (≈ 5.93 µM). The MIC90 (Clostridium perfringens) was 4 mg/L (≈ 11.9 µM), the MIC50 ([Clostridium] innocuum [1]) was 4 mg/L (≈ 11.9 µM) and the MIC90 ([Clostridium] innocuum [1]) was 8 mg/L (≈ 23.7 µM). The Activity ([Clostridium] innocuum [2]) was 11%, the MIC50 [3] was 4 mg/L (≈ 11.9 µM) and the MIC90 [3] was 8 mg/L (≈ 23.7 µM). It also gave an MIC50 (Clostridium subterminale) of 4 mg/L (≈ 11.9 µM), an MIC90 (Clostridium subterminale) of 8 mg/L (≈ 23.7 µM) and an MIC50 (Clostridium tertium) of 4 mg/L (≈ 11.9 µM). The MIC90 (Clostridium tertium) was 8 mg/L (≈ 23.7 µM), the MIC (Finegoldia magna [4]) was 2 mg/L (≈ 5.93 µM) and the MIC50 (Finegoldia magna [4]) was 2 mg/L (≈ 5.93 µM). For the same compound, the MIC90 (Finegoldia magna [4]) was 2 mg/L (≈ 5.93 µM), the Activity (Finegoldia magna [5]) was 0% and the MIC50 [6] was 1 mg/L (≈ 2.96 µM). The MIC90 [6] was 2 mg/L (≈ 5.93 µM), the Activity [7] was 0% and the MIC50 (Parvimonas micra) was 1 mg/L (≈ 2.96 µM). The MIC90 (Parvimonas micra) was 2 mg/L (≈ 5.93 µM), the MIC50 (Anaerococcus prevotii) was 1 mg/L (≈ 2.96 µM) and the MIC90 (Anaerococcus prevotii) was 2 mg/L (≈ 5.93 µM). The MIC50 (Peptostreptococcus sp.) was 1 mg/L (≈ 2.96 µM), the MIC90 (Peptostreptococcus sp.) was 2 mg/L (≈ 5.93 µM) and the MIC (Cutibacterium acnes [8]) was 0.5 mg/L (≈ 1.48 µM). It also gave an MIC50 (Cutibacterium acnes [8]) of 0.5 mg/L (≈ 1.48 µM), an MIC90 (Cutibacterium acnes [8]) of 1 mg/L (≈ 2.96 µM) and an Activity (Cutibacterium acnes [9]) of 0%. For the same compound, the MIC (Propionibacterium [10]) was 0.5 mg/L (≈ 1.48 µM), the MIC50 (Propionibacterium [10]) was 0.5 mg/L (≈ 1.48 µM) and the MIC90 (Propionibacterium [10]) was 0.5 mg/L (≈ 1.48 µM). The Activity (Propionibacterium [11]) was 0%.
Compound `Cc1ncc([N+](=O)[O-])n1CCO` [METRONIDAZOLE] has an MIC (Clostridioides difficile) of 0.5 mg/L (≈ 2.92 µM), an MIC50 (Clostridium perfringens) of 2 mg/L (≈ 11.7 µM) and an MIC90 (Clostridium perfringens) of 4 mg/L (≈ 23.4 µM). It also gave an MIC50 ([Clostridium] innocuum [1]) of 2 mg/L (≈ 11.7 µM), an MIC90 ([Clostridium] innocuum [1]) of 2 mg/L (≈ 11.7 µM) and an Activity ([Clostridium] innocuum [2]) of 5.6%. It also gave an MIC50 [3] of 2 mg/L (≈ 11.7 µM), an MIC90 [3] of 2 mg/L (≈ 11.7 µM) and an MIC50 (Clostridium subterminale) of 2 mg/L (≈ 11.7 µM). For the same compound, the MIC90 (Clostridium subterminale) was 2 mg/L (≈ 11.7 µM), the MIC50 (Clostridium tertium) was 2 mg/L (≈ 11.7 µM) and the MIC90 (Clostridium tertium) was 2 mg/L (≈ 11.7 µM). The MIC (Finegoldia magna [4]) was 0.5 mg/L (≈ 2.92 µM), the MIC50 (Finegoldia magna [4]) was 0.5 mg/L (≈ 2.92 µM) and the MIC90 (Finegoldia magna [4]) was 0.5 mg/L (≈ 2.92 µM). The Activity (Finegoldia magna [5]) was 0%, the MIC50 [6] was 1 mg/L (≈ 5.84 µM) and the MIC90 [6] was 32 mg/L (≈ 187 µM). For the same compound, the Activity [7] was 34.1%, the MIC50 (Parvimonas micra) was 1 mg/L (≈ 5.84 µM) and the MIC90 (Parvimonas micra) was 32 mg/L (≈ 187 µM). For the same compound, the MIC50 (Anaerococcus prevotii) was 1 mg/L (≈ 5.84 µM), the MIC90 (Anaerococcus prevotii) was 32 mg/L (≈ 187 µM) and the MIC50 (Peptostreptococcus sp.) was 1 mg/L (≈ 5.84 µM). It also gave an MIC90 (Peptostreptococcus sp.) of 32 mg/L (≈ 187 µM), an MIC50 (Cutibacterium acnes [8]) of 32 mg/L (≈ 187 µM) and an MIC90 (Cutibacterium acnes [8]) of 32 mg/L (≈ 187 µM). The Activity (Cutibacterium acnes [9]) was 94.4%, the MIC50 (Propionibacterium [10]) was 32 mg/L (≈ 187 µM) and the MIC90 (Propionibacterium [10]) was 32 mg/L (≈ 187 µM). For the same compound, the Activity (Propionibacterium [11]) was 92.3%.
